Source: PubChem
Rows were chosen to be rich in hits. Some 1.7% of all compounds tested hit in one or more screens of this group.
Myeloid diff MLP: induction of myeloid progenitor differentiation, primary screen, cell-based, flow cytometry, MLPCN library | calls only at 10 µM | hit rate 1% among 360,000 | ER-HoxA9 myeloid progenitors, lysozyme-GFP differentiation;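 active = normalized GFP-positive differentiation at or above the plate's own cutoff, the solvent-only control mean plus 3 SD; inconclusive = no clear call, values can overlap the other calls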;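 note: cells exposed to compound for four days before flow analysis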
Vif inh: HIV Vif self-association inhibitors, primary screen, imaging, HEK293T, single point. HEK293T cells, Vif self-association by quenched fluorescence, 24 h. inhibition, % at 7.49 µM. hit rate 0.35% among 340,000; in the data active = inhibition above about 50%, passing the limit was not always enough; inconclusive = no clear call, values can overlap the other calls; inactive = below about 31%
T cell modulator: modulators of CD8 T cell-vesicle binding, primary screen, mouse 2C CD8+ T cells, flow cytometry; 2C CD8+ T cell-vesicle binding; active compounds read low; response (vesicle binding), % at 7 µM; hit rate 0.068% among 330,000; AID 2052, 2009;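 active = response, share of CD8 T cells binding vesicles, and their 90th percentile fluorescence all below set limits, cut at about 80% in these data, passing the limit was not always enough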;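 note: values below 100% mean blocked vesicle binding to the CD8+ T cells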
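Test system: purified 2C TCR transgenic mouse naive CD8+ T cells. Probe or stimulus: QL9-peptide-loaded Drosophila micro-vesicles bearing Ld, ICAM-1 and B7-1. Incubation: binding step 1.5 h, 37 °C, antibody labelling 20 min, ice. Measured by: flow cytometry of vesicle-bound cells.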
Pemphigus Ab inh: inhibitors of pemphigus antibody binding to DSG3, primary screen, biochemical, bead-based, flow cytometry, scFv-GFP; Desmoglein-3 (Homo sapiens), P32926; DSG3-coupled beads, scFv-anti-DSG3-GFP binding; active compounds read low; binding (percent of control), % at 10 µM; hit rate 0.48% among 310,000; AID 588358, 2011;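 active = binding more than 3 SD below its plate's average and above zero; inconclusive = below that plate limit but binding exactly zero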;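 note: hits lower antibody fragment binding to DSG3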
Target sequence (P32926 whole entry, looked up, the tested form may be a part): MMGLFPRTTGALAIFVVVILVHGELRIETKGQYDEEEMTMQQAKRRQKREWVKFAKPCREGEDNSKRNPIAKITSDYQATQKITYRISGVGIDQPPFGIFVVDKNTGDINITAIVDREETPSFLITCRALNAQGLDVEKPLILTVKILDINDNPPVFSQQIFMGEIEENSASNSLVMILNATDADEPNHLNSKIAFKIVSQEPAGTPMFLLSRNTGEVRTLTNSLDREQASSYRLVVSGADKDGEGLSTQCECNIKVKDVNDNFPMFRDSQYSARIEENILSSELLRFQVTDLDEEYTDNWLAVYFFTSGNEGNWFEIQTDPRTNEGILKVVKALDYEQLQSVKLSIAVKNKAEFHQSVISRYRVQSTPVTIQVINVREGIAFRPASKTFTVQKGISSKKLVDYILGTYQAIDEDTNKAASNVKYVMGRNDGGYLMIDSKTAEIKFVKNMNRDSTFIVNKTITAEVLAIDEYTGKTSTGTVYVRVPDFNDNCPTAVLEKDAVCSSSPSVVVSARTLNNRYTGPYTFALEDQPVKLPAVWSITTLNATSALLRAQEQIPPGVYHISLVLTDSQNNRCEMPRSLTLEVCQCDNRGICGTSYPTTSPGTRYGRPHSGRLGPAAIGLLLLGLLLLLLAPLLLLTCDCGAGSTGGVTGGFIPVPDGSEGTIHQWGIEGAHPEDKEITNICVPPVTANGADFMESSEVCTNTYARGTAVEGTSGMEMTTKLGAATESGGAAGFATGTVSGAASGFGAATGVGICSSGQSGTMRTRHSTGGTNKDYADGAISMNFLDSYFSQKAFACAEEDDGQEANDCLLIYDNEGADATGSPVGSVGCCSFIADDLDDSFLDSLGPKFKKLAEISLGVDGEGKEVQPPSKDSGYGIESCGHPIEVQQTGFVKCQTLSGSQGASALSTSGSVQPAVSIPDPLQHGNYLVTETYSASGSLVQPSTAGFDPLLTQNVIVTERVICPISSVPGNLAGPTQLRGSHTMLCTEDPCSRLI
* marks the source's active call; other numbers are inactive results; ! = not confirmed by another sample.

`CC(C)CC(N(C)C)C1(c2ccc(Cl)cc2)CCC1` (stereo not given) gave Vif inh 4, T cell modulator 250 and Pemphigus Ab inh 79*!.
O=[N+]([O-])c1ccc(C(c2ccc([N+](=O)[O-])cc2)c2ccc([N+](=O)[O-])cc2)cc1 was read as Myeloid diff MLP active, Vif inh 8 and Pemphigus Ab inh 92.
COc1cccc(C(c2nnnn2-c2ccc3c(c2)OCCO3)N2CCC(n3c(=O)[nH]c4ccccc43)CC2)c1OC (stereo not given) was read as Myeloid diff MLP active.
Screening O=c1[nH]c(CN2CC=C(c3ccccc3)CC2)nc2cc(C(F)(F)F)ccc12 returned Myeloid diff MLP active, Vif inh -8, T cell modulator 443 and Pemphigus Ab inh 112.
CC[N+]12CCC(CC1)C(C(O)(c1ccccc1)c1ccccc1)C2 (stereo not given) was read as Myeloid diff MLP inactive, Vif inh -14, T cell modulator 186 and Pemphigus Ab inh 101.
For CCN(CC)CC(O)c1ccc(C2CCCC2)cc1 (stereo not given) the results were Myeloid diff MLP inactive, Vif inh 4, T cell modulator 224 and Pemphigus Ab inh 100.
`N#CC1c2ccccc2-n2nncc2CN1S(=O)(=O)c1ccc(Cl)cc1` (stereo not given) gave Myeloid diff MLP inactive and Pemphigus Ab inh 107.
For CN1C2CCC1/C(=C/c1ccccn1)C(=O)/C2=C\c1ccccn1 the results were Myeloid diff MLP inconclusive, Vif inh 106*, T cell modulator 209 and Pemphigus Ab inh 122.
Screening CCOC(=O)c1c(/N=C/C2C(=O)NC(=S)NC2=O)sc(C)c1C returned T cell modulator 158.
Screening COC(=O)C[C@]1(C(=O)OC)CN(C#N)N(c2ccc(Cl)cc2)C12c1ccccc1-c1ccccc12 returned Vif inh 57*, T cell modulator 249 and Pemphigus Ab inh 69.
For CCOc1ccc(N2C(=O)/C(=C/c3ccco3)C(=O)NC2=S)cc1 the results were Myeloid diff MLP inactive, Vif inh 17, T cell modulator 158 and Pemphigus Ab inh 14*.
Screening CCCCn1c(NC(=O)c2ccc(Br)o2)c(C(=O)OCC)c2nc3ccccc3nc21 returned Myeloid diff MLP active, Vif inh 0, T cell modulator 425 and Pemphigus Ab inh 81.
CC(C)N1CC=C(c2c[nH]c3ccccc23)CC1 was read as Myeloid diff MLP active, T cell modulator 241 and Pemphigus Ab inh 105.
For Cc1ccc(S(=O)(=O)N2Cc3cnnn3-c3ccccc3C2C#N)cc1 (stereo not given) the results were Myeloid diff MLP active and Pemphigus Ab inh 94.
Screening O=C(O)c1nn(Cc2ccc(Cl)cc2Cl)c2ccccc12 returned Myeloid diff MLP inactive, Vif inh -5, T cell modulator 650 and Pemphigus Ab inh 96.
COc1cc(O)c2c(c1)/C=C/C[C@H](O)[C@H](O)C(=O)CCC[C@H](C)OC2=O was read as Myeloid diff MLP inactive.
`Cc1cc2c(C(C)C)c(O)c(O)c(C=O)c2c(O)c1-c1c(C)cc2c(C(C)C)c(O)c(O)c(C=O)c2c1O` gave Myeloid diff MLP inactive and Vif inh -9.
Screening Cc1ccc(C(=O)N/C(=C\Cl)P(=O)(c2ccccc2)c2ccccc2)cc1 returned Myeloid diff MLP inactive, Vif inh 3, T cell modulator 184 and Pemphigus Ab inh 141.
CN1CCc2cccc(Cl)c2CC1 was read as Myeloid diff MLP inactive, Vif inh -1, T cell modulator 982 and Pemphigus Ab inh 99.
C[n+]1c(-c2ccccc2)c2cc(N)ccc2c2ccc(N)cc21 was read as Myeloid diff MLP active, Vif inh 28, T cell modulator 167 and Pemphigus Ab inh 80.
For Cc1ccc(N2C(=O)NC(=O)/C(=C/C=C/c3ccco3)C2=O)cc1 the results were Myeloid diff MLP inactive, Vif inh -5, T cell modulator 285 and Pemphigus Ab inh 98.
`CCOC(=O)C1CCN(C(C)C(=O)c2c[nH]c3ccccc23)CC1` (stereo not given) gave Myeloid diff MLP inactive, Vif inh -18, T cell modulator 296 and Pemphigus Ab inh 92.
